{"data": "Measured values of several laboratories", "target": "Mitogen-activated protein kinase 13 (MAPK13, Homo sapiens, UniProt O15264)", "One construct used (O15264 1-365)": "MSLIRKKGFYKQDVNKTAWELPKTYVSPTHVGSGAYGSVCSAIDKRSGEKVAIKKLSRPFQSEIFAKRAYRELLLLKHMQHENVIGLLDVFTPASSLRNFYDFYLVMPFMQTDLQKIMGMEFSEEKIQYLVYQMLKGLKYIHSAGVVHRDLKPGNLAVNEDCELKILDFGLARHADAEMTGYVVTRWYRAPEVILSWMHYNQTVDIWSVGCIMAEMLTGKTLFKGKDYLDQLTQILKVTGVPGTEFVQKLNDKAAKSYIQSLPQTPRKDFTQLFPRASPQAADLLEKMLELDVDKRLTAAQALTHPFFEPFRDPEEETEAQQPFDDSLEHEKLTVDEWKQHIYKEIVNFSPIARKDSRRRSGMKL", "note": "Each line is one published result; the experiments were not run side by side."}
{"SMILES": "Cn1cncc1[C@](O)(COc1ccc(C#N)cc1-c1ccc(OC(F)(F)F)cc1)c1ccc(C#N)cc1", "read-out": "cell-free assay", "method": "competition with immobilised ligand", "tested at": "1 µM", "quantity": "remaining binding", "result": "87%"}
{"SMILES": "Cc1nn(C)cc1-c1nc2c(N3CCN(Cc4ccc(Cl)cc4)CC3)c(Cl)cnc2[nH]1", "read-out": "binding", "method": "competition with immobilised ligand", "tested at": "1 µM", "quantity": "remaining binding", "result": "100%"}
{"SMILES": "N#CC1(c2ccccn2)CCN(Cc2cc(C(=O)O)c(=O)n3ccccc23)CC1", "read-out": "cell-free assay", "method": "competition with immobilised ligand", "tested at": "1 µM", "quantity": "remaining binding", "result": "100%"}
{"SMILES": "COc1ncccc1-c1cnn2ccc(N3CCN(C(=O)OC(C)C)CC3)nc12", "read-out": "binding", "method": "competition with immobilised ligand", "tested at": "1 µM", "quantity": "remaining binding", "result": "100%"}
{"SMILES": "Cn1cc(-c2cc(F)cc(N3CCn4c(cc5c4CCCC5)C3=O)c2CO)cc(Nc2ccc(N3CCN(C4COC4)CC3)cn2)c1=O", "read-out": "enzyme activity", "mode": "inhibitor", "tested at": "0.1 µM", "quantity": "inhibition", "result": "15%"}
{"SMILES": "O=c1[nH]c2ccccc2n1C1CCN(Cc2ccc(-c3[nH]c4cc5ncnc5cc4nc3-c3ccccc3)cc2)CC1", "read-out": "cell-free assay", "tested at": "0.5 µM", "quantity": "remaining signal", "result": "102%"}
{"SMILES": "Cn1cc(-c2cccc(N3CCc4c(sc5c4CC(C)(C)C5)C3=O)c2CO)cc(Nc2ccncn2)c1=O", "read-out": "enzyme activity", "mode": "inhibitor", "tested at": "1 µM", "quantity": "inhibition", "result": "5%"}
{"SMILES": "COc1cc(Nc2ncc(F)c(Nc3ccc4c(n3)NC(=O)C(C)(C)O4)n2)cc(OC)c1OC", "read-out": "binding", "method": "competition with immobilised ligand", "tested at": "10 µM", "quantity": "inhibition", "result": "100%"}
{"SMILES": "CC(C)(C)c1cc(C=C(C#N)C#N)cc(Br)c1O", "read-out": "enzyme activity", "mode": "inhibitor", "tested at": "0.5 µM", "quantity": "remaining activity", "result": "98.5%"}
